Ki data for nine molecules are collected here from ChEMBL document CHEMBL1828568, “Novel imaging agents for β-amyloid plaque based on the N-benzoylindole core” (Bioorg Med Chem Lett, 2011).

A short description of assay [1]: Displacement of [125I]TZDM from amyloid beta (1 to 40) aggregates after 2 hrs by gamma counting. The procedure, abridged: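 Competition binding against [125I]TZDM as radiolabeled standard, using Aβ1–40 aggregates; run in triplicate, results as mean ± SD.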
Background: In a radioligand displacement assay an active substance lowers the binding of a labelled ligand.

Assay [2] can be described thus: Binding affinity to amyloid beta fibrils. The procedure, abridged:
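Competitive binding to Aβ1–40 aggregates, with [125I]TZDM as the radiolabeled reference ligand displaced by unlabeled test compound. Run in triplicate and reported as mean ± SD.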

Usually Ki stands for the dissociation constant of the complex between target and ligand, obtained from inhibition or displacement. The low end stands for a stronger hold on the target, the high end for a looser hold on the target. In assay [1], `COc1ccc(/C=C/C(=O)n2ccc3cc(Cl)ccc32)cc1` returned a Ki of 0.0181 µM.

Consider `COc1ccc(/C=C/C(=O)n2ccc3cc(I)ccc32)cc1`, for which, in assay [1], the inhibition constant Ki was found to be 0.0102 µM.

On to `COc1ccc(/C=C/C(=O)n2ccc3cc(C)ccc32)cc1`, for which, in assay [1], the Ki was 0.103 µM. Molecule `CC(C)Cc1ccc([C@@H](C)C(=O)O)cc1` [(R)-IBUPROPHEN] showed a Ki in assay [2] of 0.0113 µM. On to `COc1ccc(/C=C/C(=O)n2ccc3cc(Br)ccc32)cc1`, for which, in assay [1], the inhibitory constant (Ki) amounted to 0.0254 µM. Same read-out and setting: as for `O=C(/C=C/c1ccccc1)n1ccc2cc(F)ccc21`, the figure is 0.0327 µM; as for `COc1ccc(/C=C/C(=O)n2ccc3cc(OC)ccc32)cc1`, 0.0608 µM. In turn, `COc1ccc2cc([C@H](C)C(=O)O)ccc2c1` [NAPROXEN] had a Ki in assay [2] of 0.0057 µM. Molecule `Cc1ccc2c(ccn2C(=O)/C=C/c2ccccc2)c1` came in with an inhibition constant (Ki) in assay [1] of 0.128 µM.
